Assay results: ChEMBL document CHEMBL5058577, “EUbOPEN Chemogenomics Library 2 (Multiplex)” (2022)

System: HEK-293T
Assay: Multiplex assay against HEK293T
Assay type: toxicity, cell-based
Details: human
Procedure, shortened: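 Compound was added to live cells that had been stained at seeding with Hoechst33342, BioTracker Green Microtubule Cytoskeleton Dye, MitoTracker Red and Annexin V Alexa Fluor 680, and imaging followed on a CQ1 microscope at 37°C and 5% CO2. CellPathfinder machine-learning gating divided cells into Hoechst high-intensity objects or normal cells, normal cells into healthy, pyknosed or fragmented nuclei, and pyknosed cells into mitotic or apoptotic. Tubulin, mitochondrial-mass and membrane-permeability phenotypes are per cents of healthy-nucleus cells.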

[1] = 12 h, 1 µM, compound concentration 1 uM, replicate 1
[2] = 12 h, 1 µM, compound concentration 1 uM, replicate 2
[3] = 12 h, 10 µM, compound concentration 10 uM, replicate 1
[4] = 12 h, 10 µM, compound concentration 10 uM, replicate 2
[5] = 24 h, 1 µM, compound concentration 1 uM, replicate 1
[6] = 24 h, 1 µM, compound concentration 1 uM, replicate 2
[7] = 24 h, 10 µM, compound concentration 10 uM, replicate 1
[8] = 24 h, 10 µM, compound concentration 10 uM, replicate 2
[9] = 48 h, 1 µM, compound concentration 1 uM, replicate 1
[10] = 48 h, 1 µM, compound concentration 1 uM, replicate 2
[11] = 48 h, 10 µM, compound concentration 10 uM, replicate 1
[12] = 48 h, 10 µM, compound concentration 10 uM, replicate 2

How did the “Population Apoptotic (%)” value [1] turn out when `CC(C)COc1ccc(CNC(=O)N(Cc2ccc(F)cc2)C2CCN(C)CC2)cc1` [PIMAVANSERIN] was run?
The value was 39%.

What about the “Population Fragmented Nuclei (%)” value [1] of the same compound?
Its value is 5%.

What about the “Population Healthy Nuclei (%)” value [1] of the same compound?
The value was 82%.

And the “Population Hoechst High Intensity Objects (%)” value [1]?
The value was 6%.

What about the “Population Membrane Permeable-Phenotype (%)” value [1] of the same compound?
Its value is 0%.

What about the “Population Mitochondria Different-Phenotype (%)” value [1] of the same compound?
The value was 50%.

What about the “Population Mitotic Cells (%)” value [1] of the same compound?
The value was 60%.

What about the “Population Normal (%)” value [1] of the same compound?
The value was 93%.

What about the “Population Pyknosed Nuclei (%)” value [1] of the same compound?
The value was 11%.

What about the “Population Tubulin-Different-Phenotype (%)” value [1] of the same compound?
The value was 49%.

And the “Total Cell Count” value [1]?
Its value is 430.

What about the “Population Apoptotic (%)” value [2] of the same compound?
The value was 54%.

What about the “Population Fragmented Nuclei (%)” value [2] of the same compound?
The value was 7%.

And the “Population Healthy Nuclei (%)” value [2]?
The value was 74%.

What about the “Population Hoechst High Intensity Objects (%)” value [2] of the same compound?
The value was 11%.

What about the “Population Mitochondria Different-Phenotype (%)” value [2] of the same compound?
Its value is 68%.

What about the “Population Mitotic Cells (%)” value [2] of the same compound?
Its value is 46%.

And the “Population Normal (%)” value [2]?
Its value is 88%.

What about the “Population Pyknosed Nuclei (%)” value [2] of the same compound?
Its value is 18%.

What about the “Population Tubulin-Different-Phenotype (%)” value [2] of the same compound?
Its value is 35%.

What about the “Total Cell Count” value [2] of the same compound?
The value was 311.

And the “Population Apoptotic (%)” value [3]?
The value was 62%.

What about the “Population Fragmented Nuclei (%)” value [3] of the same compound?
Its value is 10%.

And the “Population Healthy Nuclei (%)” value [3]?
Its value is 60%.

And the “Population Hoechst High Intensity Objects (%)” value [3]?
Its value is 19%.

What about the “Population Membrane Permeable-Phenotype (%)” value [3] of the same compound?
Its value is 0%.

What about the “Population Mitochondria Different-Phenotype (%)” value [3] of the same compound?
The value was 89%.

What about the “Population Mitotic Cells (%)” value [3] of the same compound?
The value was 37%.

And the “Population Normal (%)” value [3]?
The value was 80%.

And the “Population Pyknosed Nuclei (%)” value [3]?
The value was 28%.

And the “Population Tubulin-Different-Phenotype (%)” value [3]?
Its value is 81%.

And the “Total Cell Count” value [3]?
The value was 285.

What about the “Population Apoptotic (%)” value [4] of the same compound?
Its value is 79%.

What about the “Population Fragmented Nuclei (%)” value [4] of the same compound?
Its value is 7%.

What about the “Population Healthy Nuclei (%)” value [4] of the same compound?
Its value is 64%.

What about the “Population Hoechst High Intensity Objects (%)” value [4] of the same compound?
Its value is 25%.

And the “Population Mitochondria Different-Phenotype (%)” value [4]?
Its value is 87%.

What about the “Population Mitotic Cells (%)” value [4] of the same compound?
Its value is 20%.

And the “Population Normal (%)” value [4]?
The value was 74%.

And the “Population Pyknosed Nuclei (%)” value [4]?
Its value is 27%.

What about the “Population Tubulin-Different-Phenotype (%)” value [4] of the same compound?
The value was 66%.

And the “Total Cell Count” value [4]?
Its value is 237.

And the “Population Apoptotic (%)” value [5]?
Its value is 33%.

What about the “Population Fragmented Nuclei (%)” value [5] of the same compound?
The value was 9%.

And the “Population Healthy Nuclei (%)” value [5]?
Its value is 77%.

What about the “Population Hoechst High Intensity Objects (%)” value [5] of the same compound?
The value was 6%.

What about the “Population Membrane Permeable-Phenotype (%)” value [5] of the same compound?
The value was 2%.

What about the “Population Mitochondria Different-Phenotype (%)” value [5] of the same compound?
Its value is 42%.

And the “Population Mitotic Cells (%)” value [5]?
Its value is 66%.

And the “Population Normal (%)” value [5]?
The value was 93%.

And the “Population Pyknosed Nuclei (%)” value [5]?
The value was 13%.

What about the “Population Tubulin-Different-Phenotype (%)” value [5] of the same compound?
Its value is 40%.

And the “Total Cell Count” value [5]?
Its value is 553.

And the “Population Apoptotic (%)” value [6]?
The value was 48%.

What about the “Population Fragmented Nuclei (%)” value [6] of the same compound?
The value was 4%.

And the “Population Healthy Nuclei (%)” value [6]?
Its value is 82%.

What about the “Population Hoechst High Intensity Objects (%)” value [6] of the same compound?
The value was 8%.

And the “Population Membrane Permeable-Phenotype (%)” value [6]?
The value was 0%.

What about the “Population Mitochondria Different-Phenotype (%)” value [6] of the same compound?
Its value is 55%.

And the “Population Mitotic Cells (%)” value [6]?
The value was 51%.

What about the “Population Normal (%)” value [6] of the same compound?
Its value is 91%.

What about the “Population Pyknosed Nuclei (%)” value [6] of the same compound?
The value was 12%.

What about the “Population Tubulin-Different-Phenotype (%)” value [6] of the same compound?
The value was 30%.

And the “Total Cell Count” value [6]?
The value was 394.

And the “Population Apoptotic (%)” value [7]?
The value was 81%.

And the “Population Fragmented Nuclei (%)” value [7]?
Its value is 10%.

And the “Population Healthy Nuclei (%)” value [7]?
The value was 57%.

What about the “Population Hoechst High Intensity Objects (%)” value [7] of the same compound?
The value was 27%.

And the “Population Membrane Permeable-Phenotype (%)” value [7]?
The value was 0%.

And the “Population Mitochondria Different-Phenotype (%)” value [7]?
The value was 94%.

What about the “Population Mitotic Cells (%)” value [7] of the same compound?
The value was 18%.

And the “Population Normal (%)” value [7]?
The value was 72%.

What about the “Population Pyknosed Nuclei (%)” value [7] of the same compound?
Its value is 31%.

What about the “Population Tubulin-Different-Phenotype (%)” value [7] of the same compound?
Its value is 77%.

What about the “Total Cell Count” value [7] of the same compound?
The value was 285.

And the “Population Apoptotic (%)” value [8]?
The value was 84%.

What about the “Population Fragmented Nuclei (%)” value [8] of the same compound?
The value was 12%.

And the “Population Healthy Nuclei (%)” value [8]?
The value was 54%.

What about the “Population Hoechst High Intensity Objects (%)” value [8] of the same compound?
The value was 34%.

What about the “Population Mitochondria Different-Phenotype (%)” value [8] of the same compound?
Its value is 100%.

What about the “Population Mitotic Cells (%)” value [8] of the same compound?
Its value is 15%.

And the “Population Normal (%)” value [8]?
Its value is 65%.

And the “Population Pyknosed Nuclei (%)” value [8]?
Its value is 32%.

What about the “Population Tubulin-Different-Phenotype (%)” value [8] of the same compound?
The value was 69%.

What about the “Total Cell Count” value [8] of the same compound?
The value was 215.

And the “Population Apoptotic (%)” value [9]?
Its value is 27%.

And the “Population Fragmented Nuclei (%)” value [9]?
The value was 13%.

And the “Population Healthy Nuclei (%)” value [9]?
The value was 77%.

And the “Population Hoechst High Intensity Objects (%)” value [9]?
Its value is 5%.

What about the “Population Membrane Permeable-Phenotype (%)” value [9] of the same compound?
The value was 1%.

And the “Population Mitochondria Different-Phenotype (%)” value [9]?
The value was 31%.

And the “Population Mitotic Cells (%)” value [9]?
Its value is 72%.

And the “Population Normal (%)” value [9]?
The value was 94%.

And the “Population Pyknosed Nuclei (%)” value [9]?
The value was 8%.

And the “Population Tubulin-Different-Phenotype (%)” value [9]?
Its value is 33%.

And the “Total Cell Count” value [9]?
The value was 869.

And the “Population Apoptotic (%)” value [10]?
The value was 48%.

And the “Population Fragmented Nuclei (%)” value [10]?
The value was 9%.

And the “Population Healthy Nuclei (%)” value [10]?
The value was 84%.

What about the “Population Membrane Permeable-Phenotype (%)” value [10] of the same compound?
The value was 0%.

And the “Population Mitochondria Different-Phenotype (%)” value [10]?
The value was 33%.

And the “Population Mitotic Cells (%)” value [10]?
Its value is 51%.

What about the “Population Pyknosed Nuclei (%)” value [10] of the same compound?
The value was 6%.

And the “Population Tubulin-Different-Phenotype (%)” value [10]?
The value was 21%.

And the “Total Cell Count” value [10]?
Its value is 601.

And the “Population Apoptotic (%)” value [11]?
Its value is 75%.

What about the “Population Fragmented Nuclei (%)” value [11] of the same compound?
The value was 29%.

What about the “Population Healthy Nuclei (%)” value [11] of the same compound?
Its value is 30%.

And the “Population Hoechst High Intensity Objects (%)” value [11]?
Its value is 52%.

And the “Population Membrane Permeable-Phenotype (%)” value [11]?
The value was 0%.

And the “Population Mitochondria Different-Phenotype (%)” value [11]?
Its value is 88%.

And the “Population Mitotic Cells (%)” value [11]?
Its value is 24%.

And the “Population Normal (%)” value [11]?
The value was 47%.

What about the “Population Pyknosed Nuclei (%)” value [11] of the same compound?
Its value is 40%.

And the “Population Tubulin-Different-Phenotype (%)” value [11]?
The value was 58%.

And the “Total Cell Count” value [11]?
Its value is 235.

And the “Population Apoptotic (%)” value [12]?
Its value is 61%.

What about the “Population Fragmented Nuclei (%)” value [12] of the same compound?
The value was 31%.

And the “Population Hoechst High Intensity Objects (%)” value [12]?
Its value is 60%.

What about the “Population Mitochondria Different-Phenotype (%)” value [12] of the same compound?
Its value is 92%.

What about the “Population Mitotic Cells (%)” value [12] of the same compound?
Its value is 38%.

And the “Population Normal (%)” value [12]?
The value was 40%.

What about the “Population Pyknosed Nuclei (%)” value [12] of the same compound?
The value was 37%.

And the “Population Tubulin-Different-Phenotype (%)” value [12]?
The value was 64%.

And the “Total Cell Count” value [12]?
The value was 205.
